ChEMBL document CHEMBL4033657, “N-Aryl-N'-ethyleneaminothioureas effectively inhibit acetylcholinesterase 1 from disease-transmitting mosquitoes” (Eur J Med Chem, 2017)
pIC50: −log10 of the molar value. Activity calls are given as the source filed them. The calls are words filed in the database; no cut-off is given here.

Legend:
[1] = Selectivity ratio of IC50 for recombinant human AChE expressed in HEK293F cells to IC50 for recombinant full length Anopheles gambiae AChE1 expressed in baculovirus-infected Sf9 insect cells
Procedure, shortened: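 Ratio of the hAChE IC50 divided by the higher of the AgAChE1 or AaAChE1 IC50. Each IC50 came from an Ellman assay (1 mM acetylthiocholine, 0.2 mM DTNB, pH 7.4, 30 °C) with eight concentrations up to 1 mM, using 2-3 replicates.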

Acetylcholinesterase [2] = target: Acetylcholinesterase (Anopheles gambiae, UniProt Q869C3); assay: Inhibition of recombinant full length Anopheles gambiae AChE1 expressed in baculovirus-infected Sf9 insect cells using acetylthiocholine iodide as substrate measured over 60 secs by Ellman's method
Acetylcholinesterase [3] = target: T1, Acetylcholinesterase (Homo sapiens, UniProt P22303); assay: Inhibition of recombinant human AChE expressed in HEK293F cells using acetylthiocholine iodide as substrate measured over 60 secs by Ellman's method; parameters: species or system HEK293
[4] = Inhibition of recombinant full length Aedes aegypti AChE1 expressed in baculovirus-infected Sf9 insect cells using acetylthiocholine iodide as substrate measured over 60 secs by Ellman's method
Procedure, shortened: (§1)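 Secreted, non-purified recombinant enzyme in growth medium, tested as enzyme source. Ellman assay at 30 °C in 0.1 M phosphate buffer pH 7.4 with 0.2 mM DTNB and 1 mM acetylthiocholine iodide; A412 followed over 60 s. Compound (100 mM DMSO stock) tested at eight concentrations, maximum 1 mM. Activity set relative to eight uninhibited controls per plate; IC50 from three-parameter variable-slope fit; 2-3 independent replicates.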

Acetylcholinesterase [5] = target: Acetylcholinesterase (Anopheles gambiae, UniProt Q869C3, G122S); assay: Inhibition of recombinant full length Anopheles gambiae AChE1 G122S mutant expressed in baculovirus-infected Sf9 insect cells using acetylthiocholine iodide as substrate measured over 60 secs by Ellman's method
Acetylcholinesterase [6] = target: T1, Acetylcholinesterase; assay: Inhibition of recombinant human AChE expressed in HEK293F cells up to 1 mM using acetylthiocholine iodide as substrate measured over 60 secs by Ellman's method; details: HEK293; procedure, shortened: as §1
[7] = test system: Acetylcholinesterase (Anopheles gambiae), Q869C3 [G122S]; assay: Inhibition of recombinant full length Anopheles gambiae AChE1 G122S mutant expressed in baculovirus-infected Sf9 insect cells up to 1 mM using acetylthiocholine iodide as substrate measured over 60 secs by Ellman's method; procedure, shortened: as §1
Aedes aegypti [8] = assay: Inhibition of recombinant full length Aedes aegypti AChE1 expressed in baculovirus-infected Sf9 insect cells at 1 mM using acetylthiocholine iodide as substrate measured over 60 secs by Ellman's method; procedure, shortened: as §1
[9] = target: Acetylcholinesterase (Anopheles gambiae) (UniProt Q869C3); assay: Inhibition of recombinant full length Anopheles gambiae AChE1 expressed in baculovirus-infected Sf9 insect cells at 1 mM using acetylthiocholine iodide as substrate measured over 60 secs by Ellman's method; procedure, shortened: as §1
Aedes aegypti [10] = assay: Insecticidal activity against 3rd instar larvae of Aedes aegypti Mombasa assessed as mortality at 500 uM administered via de-chlorinated tap water after 24 hrs; format: functional
Procedure, shortened: (§2)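 Kenyan strains were reared at 27-28 °C, about 80% humidity, 12/12 h light. Per compound and concentration, 25 third-instar larvae were placed in 100 ml de-chlorinated water containing the compound and kept under insectary conditions. The negative control was plain water; the positive control was propoxur at 25 µM. Mortality was scored at 24 h; 75 treated and 50 control larvae in total.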

Aedes aegypti [11] = assay: Insecticidal activity against five days old adult Aedes aegypti Mombasa assessed as mortality at 100 mM applied topically on upper part of pronotum after 24 hrs (reference value: 3%); format: functional; details: topical
Aedes aegypti [12] = assay: Insecticidal activity against 3rd instar larvae of Aedes aegypti Mombasa assessed as mortality at 50 uM administered via de-chlorinated tap water after 48 hrs (reference value: 0 to 4%); format: functional
Anopheles gambiae [13] = assay: Insecticidal activity against five days old adult Anopheles gambiae Kisumu assessed as mortality at 0.2 nmol applied topically on upper part of pronotum after 24 hrs; format: functional
Anopheles gambiae [14] = assay: Insecticidal activity against 3rd instar larvae of Anopheles gambiae Kisumu assessed as mortality at 500 uM administered via de-chlorinated tap water after 24 hrs; format: functional; procedure, shortened: as §2
Aedes aegypti [15] = assay: Insecticidal activity against five days old adult Aedes aegypti Mombasa assessed as mortality at 1 nmol applied topically on upper part of pronotum after 24 hrs; format: functional
Anopheles gambiae [16] = assay: Insecticidal activity against five days old adult Anopheles gambiae Kisumu assessed as mortality at 100 mM applied topically on upper part of pronotum after 48 hrs (reference value: 15 to 24%); format: functional; details: topical
Anopheles gambiae [17] = assay: Insecticidal activity against five days old adult Anopheles gambiae Kisumu assessed as mortality at 10 mM applied topically on upper part of pronotum after 48 hrs (reference value: 14 to 22%); format: functional; details: topical
Anopheles gambiae [18] = assay: Insecticidal activity against five days old adult Anopheles gambiae Kisumu assessed as mortality at 10 nmol applied topically on upper part of pronotum after 24 hrs; format: functional
Anopheles gambiae [19] = assay: Insecticidal activity against five days old adult Anopheles gambiae Kisumu assessed as mortality at 2 mM applied topically on upper part of pronotum after 24 hrs (reference value: 3 to 17%); format: functional; details: topical
Aedes aegypti [20] = assay: Insecticidal activity against five days old adult Aedes aegypti Mombasa assessed as mortality at 0.2 nmol applied topically on upper part of pronotum after 24 hrs; format: functional
Anopheles gambiae [21] = assay: Insecticidal activity against five days old adult Anopheles gambiae Kisumu assessed as mortality at 2 mM applied topically on upper part of pronotum after 48 hrs (reference value: 13 to 38%); format: functional; details: topical
Aedes aegypti [22] = assay: Insecticidal activity against five days old adult Aedes aegypti Mombasa assessed as mortality at 100 mM applied topically on upper part of pronotum after 48 hrs (reference value: 7 to 8%); format: functional; details: topical
Anopheles gambiae [23] = assay: Insecticidal activity against 3rd instar larvae of Anopheles gambiae Kisumu assessed as mortality at 500 uM administered via de-chlorinated tap water after 48 hrs; format: functional
Aedes aegypti [24] = assay: Insecticidal activity against five days old adult Aedes aegypti Mombasa assessed as mortality at 10 nmol applied topically on upper part of pronotum after 24 hrs; format: functional
Anopheles gambiae [25] = assay: Insecticidal activity against five days old adult Anopheles gambiae Kisumu assessed as mortality at 1 nmol applied topically on upper part of pronotum after 24 hrs; format: functional
Anopheles gambiae [26] = assay: Insecticidal activity against 3rd instar larvae of Anopheles gambiae Kisumu assessed as mortality at 50 uM administered via de-chlorinated tap water after 24 hrs; format: functional; procedure, shortened: as §2
Aedes aegypti [27] = assay: Insecticidal activity against five days old adult Aedes aegypti Mombasa assessed as mortality at 2 mM applied topically on upper part of pronotum after 48 hrs (reference value: 3 to 12%); format: functional; details: topical
Aedes aegypti [28] = assay: Insecticidal activity against five days old adult Aedes aegypti Mombasa assessed as mortality at 2 mM applied topically on upper part of pronotum after 24 hrs (reference value: 2 to 10%); format: functional; details: topical
Aedes aegypti [29] = assay: Insecticidal activity against five days old adult Aedes aegypti Mombasa assessed as mortality at 10 mM applied topically on upper part of pronotum after 24 hrs (reference value: 3 to 15%); format: functional; details: topical
Anopheles gambiae [30] = assay: Insecticidal activity against 3rd instar larvae of Anopheles gambiae Kisumu assessed as mortality at 50 uM administered via de-chlorinated tap water after 48 hrs; format: functional
Anopheles gambiae [31] = assay: Insecticidal activity against five days old adult Anopheles gambiae Kisumu assessed as mortality at 10 mM applied topically on upper part of pronotum after 24 hrs (reference value: 8 to 16%); format: functional; details: topical
Anopheles gambiae [32] = assay: Insecticidal activity against five days old adult Anopheles gambiae Kisumu assessed as mortality at 100 mM applied topically on upper part of pronotum after 24 hrs (reference value: 9 to 10%); format: functional; details: topical
Aedes aegypti [33] = assay: Insecticidal activity against five days old adult Aedes aegypti Mombasa assessed as mortality at 10 mM applied topically on upper part of pronotum after 48 hrs (reference value: 3 to 15%); format: functional; details: topical
Aedes aegypti [34] = assay: Insecticidal activity against 3rd instar larvae of Aedes aegypti Mombasa assessed as mortality at 500 uM administered via de-chlorinated tap water after 48 hrs (reference value: 0 to 2%); format: functional
Aedes aegypti [35] = assay: Insecticidal activity against 3rd instar larvae of Aedes aegypti Mombasa assessed as mortality at 50 uM administered via de-chlorinated tap water after 24 hrs; format: functional; procedure, shortened: as §2

S=C(NCCN1CCCCC1)Nc1cccc(Cl)c1
Ratio IC50 [1]: 1
pIC50 (Acetylcholinesterase [2]): 3.85
pIC50 (Acetylcholinesterase [3]): 3.72
pIC50 [4]: 3.92
pIC50 (Acetylcholinesterase [5]): 4.66

S=C(NCCN1CCOCC1)Nc1ccc(Cl)cc1
inhibition (Acetylcholinesterase [6]): inactive
inhibition [7]: inactive
inhibition (Aedes aegypti [8]): inactive
inhibition [9]: inactive

COc1ccc(NC(=S)NCCN(C)C)cc1Cl
Ratio IC50 [1]: 3
pIC50 (Acetylcholinesterase [2]): 4.74
pIC50 (Acetylcholinesterase [3]): 4.34
pIC50 [4]: 4.80
pIC50 (Acetylcholinesterase [5]): 4.77

CN(C)CCNC(=S)Nc1ccccc1Cl
pIC50 (Acetylcholinesterase [2]): 4.77
pIC50 (Acetylcholinesterase [3]): < 3.70
pIC50 [4]: 4.85
pIC50 (Acetylcholinesterase [5]): < 3.70

COc1ccc(NC(=S)NCCN(C)C)cc1
mortality at 500 µM (Aedes aegypti [10]): 1%
mortality at 100000 µM (Aedes aegypti [11]): 12%
mortality at 50 µM (Aedes aegypti [12]): 5%
mortality (Anopheles gambiae [13]): 0%
mortality at 500 µM (Anopheles gambiae [14]): 3%
mortality (Aedes aegypti [15]): 0%
mortality at 100000 µM (Anopheles gambiae [16]): 67%
mortality at 10000 µM (Anopheles gambiae [17]): 50%
mortality (Anopheles gambiae [18]): 55%
mortality at 2000 µM (Anopheles gambiae [19]): 17%
mortality (Aedes aegypti [20]): 1%
mortality at 2000 µM (Anopheles gambiae [21]): 36%
mortality at 100000 µM (Aedes aegypti [22]): 17%
mortality at 500 µM (Anopheles gambiae [23]): 16%
mortality (Aedes aegypti [24]): 12%
mortality (Anopheles gambiae [25]): 32%
mortality at 50 µM (Anopheles gambiae [26]): 4%
mortality at 2000 µM (Aedes aegypti [27]): 11%
pIC50 (Acetylcholinesterase [2]): < 3.70
mortality at 2000 µM (Aedes aegypti [28]): 11%
mortality at 10000 µM (Aedes aegypti [29]): 12%
pIC50 (Acetylcholinesterase [3]): < 3.70
mortality at 50 µM (Anopheles gambiae [30]): 5%
mortality at 10000 µM (Anopheles gambiae [31]): 43%
pIC50 [4]: < 3.70
pIC50 (Acetylcholinesterase [5]): < 3.70
mortality at 100000 µM (Anopheles gambiae [32]): 59%
mortality at 10000 µM (Aedes aegypti [33]): 21%
mortality at 500 µM (Aedes aegypti [34]): 3%
mortality at 50 µM (Aedes aegypti [35]): 4%
